From ChEMBL document CHEMBL3414496, “Synthesis and biological evaluation of novel 2-heteroarylimino-1,3-thiazolidin-4-ones as potential anti-tumor agents” (Eur J Med Chem, 2015)
Calls of active or inactive are those of the source. No cut-off for these calls is given here.

Legend:
[1] = system: HT-29; assay: Induction of HO1 expression in human HT-29 cells at 3.8 uM after 2 hrs by Western blotting method; assay type: functional
In short: (§1)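 HT29 whole-cell lysates in Hepes/KOH pH 7.5 with EDTA, KCl, NP40, DTT, protease inhibitors; 50 µg protein on 10–15% SDS-PAGE, nitrocellulose, overnight 4°C primary antibody (GCL 1:500, HO-1 1:1000), HRP secondary, chemiluminescence. Bands normalized to GAPDH (1:10 000), DMSO ratio set at 1.00; representative of three independent experiments.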

[2] = system: HT-29; assay: Induction of NQO1 expression in human HT-29 cells at 3.8 uM after 24 hrs by Western blotting method; assay type: functional
In short: (§2)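 Whole-cell lysates from treated HT29 cells in pH 7.5 Hepes/KOH buffer with EDTA, KCl, Igepal, DTT and protease inhibitors. 50 µg protein run on 10-15% SDS-PAGE and transferred to nitrocellulose. Probed overnight at 4°C with anti-HO-1 (1:1 000), anti-NQO1 (1:1 000) or anti-GCL (1:500), then HRP secondary for 45 min and chemiluminescence. Bands normalized to GAPDH (1:10 000), with the DMSO ratio set to 1.00. Representative of three experiments.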

[3] = system: HT-29; assay: Induction of NQO1 expression in human HT-29 cells at 3.8 uM after 6 hrs by Western blotting method; assay type: functional; in short: as §2
[4] = system: HT-29; assay: Induction of HO1 expression in human HT-29 cells at 3.8 uM after 4 hrs by Western blotting method; assay type: functional; in short: as §1
[5] = system: HT-29; assay: Induction of GCL expression in human HT-29 cells at 3.8 uM after 2 hrs by Western blotting method; assay type: functional; in short: as §1
[6] = system: HT-29; assay: Induction of HO1 expression in human HT-29 cells at 3.8 uM after 6 hrs by Western blotting method; assay type: functional; in short: as §1
[7] = system: HT-29; assay: Induction of GCL expression in human HT-29 cells at 3.8 uM after 6 hrs by Western blotting method; assay type: functional; in short: as §1
[8] = system: HT-29; assay: Induction of NQO1 expression in human HT-29 cells at 3.8 uM after 4 hrs by Western blotting method; assay type: functional; in short: as §2
[9] = system: HT-29; assay: Induction of HO1 expression in human HT-29 cells at 3.8 uM after 24 hrs by Western blotting method; assay type: functional; in short: as §1
[10] = system: HT-29; assay: Induction of GCL expression in human HT-29 cells at 3.8 uM after 4 hrs by Western blotting method; assay type: functional; in short: as §1
[11] = system: HT-29; assay: Induction of NQO1 expression in human HT-29 cells at 3.8 uM after 2 hrs by Western blotting method; assay type: functional; in short: as §2
[12] = system: HT-29; assay: Induction of GCL expression in human HT-29 cells at 1.5 uM after 2 hrs by Western blotting method; assay type: functional; in short: as §1
[13] = system: HT-29; assay: Induction of HO1 expression in human HT-29 cells at 1.5 uM after 2 hrs by Western blotting method; assay type: functional; in short: as §1
[14] = system: HT-29; assay: Induction of GCL expression in human HT-29 cells at 1.5 uM after 6 hrs by Western blotting method; assay type: functional; in short: as §1
[15] = system: HT-29; assay: Induction of GCL expression in human HT-29 cells at 1.5 uM after 24 hrs by Western blotting method; assay type: functional; in short: as §1
[16] = system: HT-29; assay: Induction of NQO1 expression in human HT-29 cells at 1.5 uM after 24 hrs by Western blotting method; assay type: functional; in short: as §2
[17] = system: HT-29; assay: Induction of NQO1 expression in human HT-29 cells at 1.5 uM after 2 hrs by Western blotting method; assay type: functional; in short: as §2
[18] = system: HT-29; assay: Induction of HO1 expression in human HT-29 cells at 1.5 uM after 6 hrs by Western blotting method; assay type: functional; in short: as §1
[19] = system: HT-29; assay: Induction of HO1 expression in human HT-29 cells at 1.5 uM after 24 hrs by Western blotting method; assay type: functional; in short: as §1
[20] = system: HT-29; assay: Induction of HO1 expression in human HT-29 cells at 1.5 uM after 4 hrs by Western blotting method; assay type: functional; in short: as §1
[21] = system: HT-29; assay: Induction of GCL expression in human HT-29 cells at 1.5 uM after 4 hrs by Western blotting method; assay type: functional; in short: as §1
[22] = system: HT-29; assay: Inhibition of cell growth in human HT-29 cells assessed as mitotic index ratio in presence of 1 mM ascorbic acid (reference value: 1.08 +/- 0.04); assay type: functional
[23] = system: HT-29; assay: Induction of ROS generation in human HT-29 cells at 2.5 uM after 3 hrs by DCF-DA staining based fluorescence assay; assay type: functional, cell-based
In short: (§3)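 HT29 cells treated two days after seeding, then loaded with 50 µM DCF-DA for 15 min at 37°C. Cells trypsinized, washed and resuspended in PBS, and 30 000 cells/sample read by flow cytometry (FL-1). Expressed as % of DMSO-treated cells; […] for 1 h served as positive control. Triplicates from three independent experiments.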

[24] = system: HT-29; assay: Induction of GCL expression in human HT-29 cells at 6.4 uM after 6 hrs by Western blotting method; assay type: functional; in short: as §1
[25] = system: HT-29; assay: Induction of HO1 expression in human HT-29 cells at 6.4 uM after 2 hrs by Western blotting method; assay type: functional; in short: as §1
[26] = system: HT-29; assay: Induction of HO1 expression in human HT-29 cells at 6.4 uM after 4 hrs by Western blotting method; assay type: functional; in short: as §1
[27] = system: HT-29; assay: Induction of NQO1 expression in human HT-29 cells at 6.4 uM after 4 hrs by Western blotting method; assay type: functional; in short: as §2
[28] = system: HT-29; assay: Induction of GCL expression in human HT-29 cells at 6.4 uM after 4 hrs by Western blotting method; assay type: functional; in short: as §1
[29] = system: HT-29; assay: Induction of HO1 expression in human HT-29 cells at 6.4 uM after 24 hrs by Western blotting method; assay type: functional; in short: as §1
[30] = system: HT-29; assay: Induction of NQO1 expression in human HT-29 cells at 6.4 uM after 24 hrs by Western blotting method; assay type: functional; in short: as §2
[31] = system: HT-29; assay: Induction of ROS generation in human HT-29 cells at 2.5 uM after 2 to 6 hrs by DCF-DA staining based fluorescence assay; assay type: functional, cell-based; in short: as §3
[32] = system: HT-29; assay: Induction of GCL expression in human HT-29 cells at 10 uM after 4 hrs by Western blotting method; assay type: functional; in short: as §1
[33] = system: HT-29; assay: Induction of HO1 expression in human HT-29 cells at 10 uM after 6 hrs by Western blotting method; assay type: functional; in short: as §1
[34] = system: HT-29; assay: Induction of NQO1 expression in human HT-29 cells at 10 uM after 6 hrs by Western blotting method; assay type: functional; in short: as §2
[35] = system: HT-29; assay: Induction of HO1 expression in human HT-29 cells at 10 uM after 2 hrs by Western blotting method; assay type: functional; in short: as §1
[36] = system: HT-29; assay: Induction of GCL expression in human HT-29 cells at 10 uM after 24 hrs by Western blotting method; assay type: functional; in short: as §1
[37] = system: HT-29; assay: Induction of NQO1 expression in human HT-29 cells at 10 uM after 24 hrs by Western blotting method; assay type: functional; in short: as §2
[38] = system: HT-29; assay: Induction of HO1 expression in human HT-29 cells at 10 uM after 4 hrs by Western blotting method; assay type: functional; in short: as §1
[39] = system: HT-29; assay: Induction of GCL expression in human HT-29 cells at 10 uM after 2 hrs by Western blotting method; assay type: functional; in short: as §1
[40] = system: HT-29; assay: Induction of NQO1 expression in human HT-29 cells at 10 uM after 2 hrs by Western blotting method; assay type: functional; in short: as §2
[41] = system: HT-29; assay: Induction of NQO1 expression in human HT-29 cells at 10 uM after 4 hrs by Western blotting method; assay type: functional; in short: as §2

COc1ccc(/C=C2\S/C(=N\c3csc(-c4ccc(Cl)cc4)c3)NC2=O)cc1
fold change (FC) [1]: 1
fold change (FC) [2]: 0.88
fold change (FC) [3]: 0.9
fold change (FC) [4]: 1
fold change (FC) [5]: 1.22
fold change (FC) [6]: 1
fold change (FC) [7]: 1.69
fold change (FC) [8]: 0.87
fold change (FC) [9]: 1
fold change (FC) [10]: 1.49
fold change (FC) [11]: 1.16

CN(C)c1ccc(/C=C2\S/C(=N\c3csc(-c4ccc(Cl)cc4)c3)NC2=O)cc1
fold change (FC) [12]: 0.9
fold change (FC) [13]: 1
fold change (FC) [14]: 0.99
fold change (FC) [15]: 1.52
fold change (FC) [16]: 1.07
fold change (FC) [17]: 1.15
fold change (FC) [18]: 1
fold change (FC) [19]: 1
fold change (FC) [20]: 1
fold change (FC) [21]: 0.96

CN(C)c1ccc(/C=C2\S/C(=N\c3nc(-c4ccc(Cl)cc4)cs3)NC2=O)cc1
Ratio [22]: 0.09
Activity [23]: Active

Cc1ccc(/C=C2\S/C(=N\c3csc(-c4ccc(Cl)cc4)c3)NC2=O)cc1
fold change (FC) [24]: 2.25
fold change (FC) [25]: 1
fold change (FC) [26]: 1
fold change (FC) [27]: 2.59
fold change (FC) [28]: 2.54
fold change (FC) [29]: 1
fold change (FC) [30]: 1.6

COc1ccc(/C=C2\S/C(=N\c3nc(-c4ccc(Cl)cc4)cs3)NC2=O)cc1
Activity [31]: inactive

COc1ccc(/C=C2\S/C(=N\c3csc(-c4ccc(Cl)cc4)c3)NC2=O)cc1OC
fold change (FC) [32]: 1.16
fold change (FC) [33]: 1
fold change (FC) [34]: 1.23
fold change (FC) [35]: 1
fold change (FC) [36]: 1.11
fold change (FC) [37]: 0.9
fold change (FC) [38]: 1
fold change (FC) [39]: 0.96
fold change (FC) [40]: 1.04
fold change (FC) [41]: 1.26
